The source made the active and inactive calls. No cut-off for these calls is given here.
Columns and labels:
Bos taurus [1] = organism: Bos taurus; test: Inhibition of calf thymus topoisomerase 1 assessed as induction of supercoiled plasmid pCI DNA nicking at 200 uM after 30 mins by gel electrophoresis
Method in brief: (§1)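 Calf thymus topoisomerase I (8 U) with 0.8 µg supercoiled pCI in Tris-HCl pH 7.5 buffer with 175 mM KCl, 5 mM MgCl2, 0.1 mM EDTA and 2.5% glycerol, 37 °C for 30 min. Stopped with SDS, then proteinase K at 37 °C for 15 min and phenol/chloroform extraction. Run on 1% agarose with or without 0.5 µg/mL EtBr and viewed under UV.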

MIA PaCa-2 [2] = test: Cell cycle arrest in human MiaPaCa2 cells assessed as accumulation at G1/G0 phase at 10 uM after 24 hrs by flow cytometry; type: functional
Method in brief: (§2)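 2 × 10⁵ cells per well, compound (10 µM) added after 24 h, then 24, 48 or 72 h. Floating and attached cells pooled, fixed in 70% ethanol and kept at −20 °C. Stained with PI 1 µg/mL plus RNase A 0.2 µg/µL. 20 000 events by flow cytometry, phase percentages from DNA histograms. Duplicates, repeated at least twice.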

DNA [3] = test: Binding affinity to calf thymus DNA at 0.2 of [compound]/[calf thymus DNA] at pH 7.0 by thermal denaturation assay; type: nucleic-acid assay; details: Bos taurus
Method in brief: (§3)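 Absorbance at 260 nm followed against temperature for free polynucleotide and complexes, in Na cacodylate buffer pH 7.0, I = 0.05 mol dm^-3. Ligand absorbance subtracted and curves normalized. Tm taken from the first-derivative maximum or by tangent method. ΔTm = Tm(complex) − Tm(free), average of at least two runs, error ±0.5 °C.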

MIA PaCa-2 [4] = test: Induction of apoptosis in human MiaPaCa2 cells at 10 uM after 72 hrs by annexin V assay; type: functional
Method in brief: (§4)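 2 × 10⁴ cells per well, compounds added after 24 h, exposure 72 h. Floating and attached cells collected, washed and stained with annexin-V-fluorescein plus PI in Hepes buffer, then counted by fluorescence microscopy. Annexin-V-positive cells scored apoptotic, annexin-V/PI-positive scored necrotic. Apoptotic percentage taken relative to total cells.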

HEp-2 = test: Antiproliferative activity against human Hep2 cells after 72 hrs by MTT assay; type: functional, cell-based; details: HEp-2, 72 h
Method in brief: (§5)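 Monolayer cultures in DMEM with 10% FBS, 2 mM L-glutamine, penicillin and streptomycin, at 37 °C in 5% CO2. Seeded at 1 × 10⁴ to 3 × 10⁴ cells/mL on day 0. Compounds added at 10^-8 to 10^-4 M, then 72 h. MTT read-out, quadruplicate in three experiments, with a solvent control. IC50 by linear regression of percent growth around 50%.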

MIA PaCa-2 [5] = test: Induction of apoptosis in human MiaPaCa2 cells at 5 uM after 72 hrs by annexin V assay; type: functional; method in brief: as §4
MIA PaCa-2 [6] = test: Cell cycle arrest in human MiaPaCa2 cells assessed as accumulation at G1/G0 phase at 10 uM after 48 hrs by flow cytometry; type: functional; method in brief: as §2
MIA PaCa-2 [7] = test: Cell cycle arrest in human MiaPaCa2 cells assessed as accumulation at sub G1 phase at 10 uM after 72 hrs by flow cytometry; type: functional; method in brief: as §2
Nucleic Acid = test: Binding affinity to polyA-polyU double stranded RNA at 0.3 of [compound]/[double stranded polynucleotide] at pH 7.0 by thermal denaturation assay; type: nucleic-acid assay; method in brief: as §3
MIA PaCa-2 [8] = test: Cell cycle arrest in human MiaPaCa2 cells assessed as accumulation at S phase at 10 uM after 24 hrs by flow cytometry; type: functional; method in brief: as §2
Bos taurus [9] = organism: Bos taurus; test: Inhibition of calf thymus topoisomerase 1-mediated supercoiled plasmid pCI DNA relaxation activity at 200 uM after 30 mins by gel electrophoresis; method in brief: as §1
HeLa [10] = test: Induction of apoptosis in human HeLa cells at 10 uM after 72 hrs by annexin V assay; type: functional; method in brief: as §4
[11] = Binding affinity to polyA-polyU double stranded RNA at pH 7.0 by fluorimetric titration
Method in brief: (§6)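 Polynucleotide, given as phosphate concentration, added in portions to the compound in Na cacodylate buffer pH 7.0, I = 0.05 mol dm^-3, with polynucleotide in high excess. Emission recorded 350–550 nm, absorbance below 0.05 at excitation. Ks and n from nonlinear least-squares Scatchard fits. log K recalculated at fixed n = 0.2.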

MIA PaCa-2 [12] = test: Cell cycle arrest in human MiaPaCa2 cells assessed as accumulation at S phase at 10 uM after 48 hrs by flow cytometry; type: functional; method in brief: as §2
[13] = Antiproliferative activity against human WI38 cells after 72 hrs by MTT assay; type: cell-based; details: WI-38, 72 h
DNA [14] = test: Binding affinity to calf thymus DNA at pH 7.0 by fluorimetric titration; type: nucleic-acid assay; details: Bos taurus; method in brief: as §6
DNA [15] = test: Binding affinity to calf thymus DNA at 0.3 of [compound]/[calf thymus DNA] at pH 7.0 by thermal denaturation assay; type: nucleic-acid assay; details: Bos taurus; method in brief: as §3
HeLa [16] = test: Induction of apoptosis in human HeLa cells at 5 uM after 72 hrs by annexin V assay; type: functional; method in brief: as §4
MIA PaCa-2 [17] = test: Cell cycle arrest in human MiaPaCa2 cells assessed as accumulation at G2/M phase at 10 uM after 24 hrs by flow cytometry; type: functional; method in brief: as §2
MIA PaCa-2 [18] = test: Cell cycle arrest in human MiaPaCa2 cells assessed as accumulation at S phase at 10 uM after 72 hrs by flow cytometry; type: functional; method in brief: as §2
MIA PaCa-2 [19] = test: Cell cycle arrest in human MiaPaCa2 cells assessed as accumulation at G2/M phase at 10 uM after 48 hrs by flow cytometry; type: functional; method in brief: as §2
MIA PaCa-2 [20] = test: Cell cycle arrest in human MiaPaCa2 cells assessed as accumulation at G2/M phase at 10 uM after 72 hrs by flow cytometry; type: functional; method in brief: as §2
MIA PaCa-2 [21] = test: Cell cycle arrest in human MiaPaCa2 cells assessed as accumulation at G1/G0 phase at 10 uM after 72 hrs by flow cytometry; type: functional; method in brief: as §2
MIA PaCa-2 [22] = test: Cell cycle arrest in human MiaPaCa2 cells assessed as accumulation at sub G1 phase at 10 uM after 48 hrs by flow cytometry; type: functional; method in brief: as §2
HeLa [23] = test: Antiproliferative activity against human HeLa cells after 72 hrs by MTT assay; type: functional, cell-based; method in brief: as §5
MIA PaCa-2 [24] = test: Antiproliferative activity against human MiaPaCa2 cells after 72 hrs by MTT assay; type: functional, cell-based; details: MIA PaCa-2, 72 h; method in brief: as §5
MCF7 = test: Antiproliferative activity against human MCF7 cells after 72 hrs by MTT assay; type: functional, cell-based; details: MCF7, 72 h; method in brief: as §5
[25] = Binding affinity to polyG-polyC double stranded RNA at pH 7.0 by fluorimetric titration; method in brief: as §6
MIA PaCa-2 [26] = test: Cell cycle arrest in human MiaPaCa2 cells assessed as accumulation at sub G1 phase at 10 uM after 24 hrs by flow cytometry; type: functional; method in brief: as §2
DNA [27] = test: Binding affinity to calf thymus DNA at 0.1 of [compound]/[calf thymus DNA] at pH 7.0 by thermal denaturation assay; type: nucleic-acid assay; details: Bos taurus; method in brief: as §3
SW-620 = test: Antiproliferative activity against human SW620 cells after 72 hrs by MTT assay; type: functional, cell-based; details: SW-620, 72 h; method in brief: as §5
Bos taurus [28] = organism: Bos taurus; test: Inhibition of calf thymus topoisomerase 1 assessed as induction of supercoiled plasmid pCI DNA nicking at 100 uM after 30 mins by gel electrophoresis
Method in brief: (§7)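 Calf thymus topoisomerase I (8 U) with 0.8 µg negatively supercoiled pCI plasmid in relaxation buffer (10 mM Tris-HCl pH 7.5, 175 mM KCl, 5 mM MgCl2, 0.1 mM EDTA, 2.5% glycerol), ± test agent, 37 °C for 30 min. Stopped with SDS, then proteinase K digestion and phenol/chloroform/isoamyl alcohol extraction. Split onto 1% agarose gels with or without 0.5 µg/mL ethidium bromide. Nicked, relaxed and supercoiled bands viewed under UV.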

Bos taurus [29] = organism: Bos taurus; test: Inhibition of calf thymus topoisomerase 1 assessed as induction of supercoiled plasmid pCI DNA nicking at 10 uM after 30 mins by gel electrophoresis; method in brief: as §7
Bos taurus [30] = organism: Bos taurus; test: Inhibition of calf thymus topoisomerase 1-mediated supercoiled plasmid pCI DNA relaxation activity at 10 uM after 30 mins by gel electrophoresis; method in brief: as §7

Compound | ΔTm (DNA [3]) | IC50 (HEp-2) | ΔTm (Nucleic Acid) | IC50 [13] | log K (DNA [14]) | ΔTm (DNA [15]) | IC50 (HeLa [23]) | IC50 (MIA PaCa-2 [24]) | IC50 (MCF7) | ΔTm (DNA [27]) | IC50 (SW-620) | also measured
C(=C\c1cccs1)/c1nc2ccc(C3=NCCN3)cc2[nH]1.Cl | 1.3 °C | 11 µM | 2.2 °C | 29 µM | 5 | 1.4 °C | 5 µM | 10 µM | 3 µM | 1.3 °C | 11 µM | Activity (Bos taurus [1]): Active; Activity (MIA PaCa-2 [2]): 39%; Activity (MIA PaCa-2 [4]): 4%; Activity (MIA PaCa-2 [5]): 2%; Activity (MIA PaCa-2 [6]): 49%; Activity (MIA PaCa-2 [7]): 3%; Activity (MIA PaCa-2 [8]): 42%; Activity (Bos taurus [9]): Active; Activity (HeLa [10]): 14%; log K [11]: 5.8; Activity (MIA PaCa-2 [12]): 31%; Activity (HeLa [16]): 8%; Activity (MIA PaCa-2 [17]): 19%; Activity (MIA PaCa-2 [18]): 26%; Activity (MIA PaCa-2 [19]): 20%; Activity (MIA PaCa-2 [20]): 19%; Activity (MIA PaCa-2 [21]): 55%; Activity (MIA PaCa-2 [22]): 1%; log K [25]: 5.6; Activity (MIA PaCa-2 [26]): 1%
CC[C@@]1(O)C(=O)OCc2c1cc1n(c2=O)Cc2cc3ccccc3nc2-1 |  |  |  |  |  |  |  |  |  |  |  | Activity (Bos taurus [28]): Active
N=C(NC1CCCCC1)c1ccc2nc(/C=C/c3ccco3)[nH]c2c1 | 1.6 °C | 65 µM | 1.6 °C | > 100 µM | 5.2 | 1.5 °C | 6 µM | 78 µM | 19 µM | 1 °C | > 100 µM | 
C(=C\c1ccco1)/c1nc2ccc(C3=NCCN3)cc2[nH]1 |  | 67 µM |  | > 100 µM |  |  | 10 µM | 51 µM | 9 µM |  | 50 µM | 
CC[n+]1c(-c2ccccc2)c2cc(N)ccc2c2ccc(N)cc21 |  |  |  |  |  |  |  |  |  |  |  | Activity (Bos taurus [29]): inactive; Activity (Bos taurus [30]): Active
N=C(N)c1ccc2nc(/C=C/c3ccco3)[nH]c2c1 |  | 19 µM |  | > 100 µM |  |  | 4 µM | > 100 µM | 12 µM |  | 16 µM | 

— ChEMBL document CHEMBL1155950, “Novel amidino-substituted thienyl- and furylvinylbenzimidazole: derivatives and their photochemical conversion into corresponding diazacyclopenta[c]fluorenes. synthesis, interactions with DNA and RNA, and antitumor evaluation. 4” (J Med Chem, 2008)
